Laboratory results taken from ChEMBL document CHEMBL3046880, “Syntheses and herbicidal activities of novel triazolinone derivatives” (J Agric Food Chem, 2008).

Experiments:
Format in all cases: functional
Brassica juncea [1] = test: Herbicidal activity against Brassica juncea assessed as growth inhibition at 150 g of active ingredient/ha administered using post-emergence treatment measured 15 days post treatment protocol under greenhouse conditions
In short: (§1)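 Test agents were formulated as 100 g/L emulsified concentrates (DMF solvent, TW-80 emulsifier), diluted with water and sprayed postemergence on pot-grown weeds. Seeds were sown 1-3 cm deep in clay soil (pH 6.5, 1.6% organic matter, 37.3% clay, CEC […]) and grown at 15–30 °C in a greenhouse. Dicots were treated at the two-leaf stage. Untreated and DMF-treated plants served as controls. Activity was scored visually 15 days after treatment.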

Setaria viridis [2] = test: Herbicidal activity against Setaria viridis (green foxtail) assessed as growth inhibition at 150 g of active ingredient/ha administered using post-emergence treatment measured 15 days post treatment protocol under greenhouse conditions; in short: as §1
Echinochloa crus-galli [3] = test: Herbicidal activity against Echinochloa crus-galli (barnyard grass) assessed as growth inhibition at 150 g of active ingredient/ha administered using post-emergence treatment measured 15 days post treatment protocol under greenhouse conditions; in short: as §1
Setaria viridis [4] = test: Herbicidal activity against Setaria viridis (green foxtail) assessed as growth inhibition at 75 g of active ingredient/ha administered using post-emergence treatment measured 15 days post treatment protocol under greenhouse conditions; in short: as §1
Setaria viridis [5] = test: Herbicidal activity against Setaria viridis (green foxtail) assessed as growth inhibition at 37.5 g of active ingredient/ha administered using post-emergence treatment measured 15 days post treatment protocol under greenhouse conditions; in short: as §1
Digitaria sanguinalis [6] = test: Herbicidal activity against Digitaria sanguinalis (hairy crabgrass) assessed as growth inhibition at 75 g of active ingredient/ha administered using post-emergence treatment measured 15 days post treatment protocol under greenhouse conditions; in short: as §1
Digitaria sanguinalis [7] = test: Herbicidal activity against Digitaria sanguinalis (hairy crabgrass) assessed as growth inhibition at 37.5 g of active ingredient/ha administered using post-emergence treatment measured 15 days post treatment protocol under greenhouse conditions; in short: as §1
Brassica juncea [8] = test: Herbicidal activity against Brassica juncea assessed as growth inhibition at 37.5 g of active ingredient/ha administered using post-emergence treatment measured 15 days post treatment protocol under greenhouse conditions; in short: as §1
Senna tora [9] = test: Herbicidal activity against Senna tora assessed as growth inhibition at 150 g of active ingredient/ha administered using post-emergence treatment measured 15 days post treatment protocol under greenhouse conditions; in short: as §1
Senna tora [10] = test: Herbicidal activity against Senna tora assessed as growth inhibition at 75 g of active ingredient/ha administered using post-emergence treatment measured 15 days post treatment protocol under greenhouse conditions; in short: as §1
Senna tora [11] = test: Herbicidal activity against Senna tora assessed as growth inhibition at 37.5 g of active ingredient/ha administered using post-emergence treatment measured 15 days post treatment protocol under greenhouse conditions; in short: as §1
Chenopodium album [12] = test: Herbicidal activity against Chenopodium album assessed as growth inhibition at 75 g of active ingredient/ha administered using post-emergence treatment measured 15 days post treatment protocol under greenhouse conditions; in short: as §1
Chenopodium album [13] = test: Herbicidal activity against Chenopodium album assessed as growth inhibition at 37.5 g of active ingredient/ha administered using post-emergence treatment measured 15 days post treatment protocol under greenhouse conditions; in short: as §1
Chenopodium album [14] = test: Herbicidal activity against Chenopodium album assessed as growth inhibition at 150 g of active ingredient/ha administered using post-emergence treatment measured 15 days post treatment protocol under greenhouse conditions; in short: as §1
Amaranthus retroflexus [15] = test: Herbicidal activity against Amaranthus retroflexus assessed as growth inhibition at 150 g of active ingredient/ha administered using post-emergence treatment measured 15 days post treatment protocol under greenhouse conditions; in short: as §1
Digitaria sanguinalis [16] = test: Herbicidal activity against Digitaria sanguinalis (hairy crabgrass) assessed as growth inhibition at 150 g of active ingredient/ha administered using post-emergence treatment measured 15 days post treatment protocol under greenhouse conditions; in short: as §1
Echinochloa crus-galli [17] = test: Herbicidal activity against Echinochloa crus-galli (barnyard grass) assessed as growth inhibition at 75 g of active ingredient/ha administered using post-emergence treatment measured 15 days post treatment protocol under greenhouse conditions; in short: as §1
Echinochloa crus-galli [18] = test: Herbicidal activity against Echinochloa crus-galli (barnyard grass) assessed as growth inhibition at 37.5 g of active ingredient/ha administered using post-emergence treatment measured 15 days post treatment protocol under greenhouse conditions; in short: as §1
Portulaca oleracea [19] = test: Herbicidal activity against Portulaca oleracea assessed as growth inhibition at 150 g of active ingredient/ha administered using post-emergence treatment measured 15 days post treatment protocol under greenhouse conditions; in short: as §1
Portulaca oleracea [20] = test: Herbicidal activity against Portulaca oleracea assessed as growth inhibition at 75 g of active ingredient/ha administered using post-emergence treatment measured 15 days post treatment protocol under greenhouse conditions; in short: as §1
Portulaca oleracea [21] = test: Herbicidal activity against Portulaca oleracea assessed as growth inhibition at 37.5 g of active ingredient/ha administered using post-emergence treatment measured 15 days post treatment protocol under greenhouse conditions; in short: as §1
Cerastium arvense [22] = test: Herbicidal activity against Cerastium arvense assessed as growth inhibition at 150 g of active ingredient/ha administered using post-emergence treatment measured 15 days post treatment protocol under greenhouse conditions; in short: as §1
Cerastium arvense [23] = test: Herbicidal activity against Cerastium arvense assessed as growth inhibition at 75 g of active ingredient/ha administered using post-emergence treatment measured 15 days post treatment protocol under greenhouse conditions; in short: as §1
Cerastium arvense [24] = test: Herbicidal activity against Cerastium arvense assessed as growth inhibition at 37.5 g of active ingredient/ha administered using post-emergence treatment measured 15 days post treatment protocol under greenhouse conditions; in short: as §1
Eclipta prostrata [25] = test: Herbicidal activity against Eclipta prostrata assessed as growth inhibition at 75 g of active ingredient/ha administered using post-emergence treatment measured 15 days post treatment protocol under greenhouse conditions; in short: as §1
Eclipta prostrata [26] = test: Herbicidal activity against Eclipta prostrata assessed as growth inhibition at 37.5 g of active ingredient/ha administered using post-emergence treatment measured 15 days post treatment protocol under greenhouse conditions; in short: as §1
Amaranthus retroflexus [27] = test: Herbicidal activity against Amaranthus retroflexus assessed as growth inhibition at 75 g of active ingredient/ha administered using post-emergence treatment measured 15 days post treatment protocol under greenhouse conditions; in short: as §1
Amaranthus retroflexus [28] = test: Herbicidal activity against Amaranthus retroflexus assessed as growth inhibition at 37.5 g of active ingredient/ha administered using post-emergence treatment measured 15 days post treatment protocol under greenhouse conditions; in short: as §1
Brassica juncea [29] = test: Herbicidal activity against Brassica juncea assessed as growth inhibition at 75 g of active ingredient/ha administered using post-emergence treatment measured 15 days post treatment protocol under greenhouse conditions; in short: as §1

Structure (SMILES): Cc1nn(-c2cc(NS(C)(=O)=O)c(Cl)cc2Cl)c(=O)n1C(F)F [SULFENTRAZONE]
- growth inhibition (GI) (Brassica juncea [1]): 100%
- growth inhibition (GI) (Setaria viridis [2]): >80%
- growth inhibition (GI) (Echinochloa crus-galli [3]): <50%
- growth inhibition (GI) (Setaria viridis [4]): 50%
- growth inhibition (GI) (Setaria viridis [5]): <50%
- growth inhibition (GI) (Digitaria sanguinalis [6]): 50%
- growth inhibition (GI) (Digitaria sanguinalis [7]): 50%
- growth inhibition (GI) (Brassica juncea [8]): >80%
- growth inhibition (GI) (Senna tora [9]): >80%
- growth inhibition (GI) (Senna tora [10]): >80%
- growth inhibition (GI) (Senna tora [11]): >80%
- growth inhibition (GI) (Chenopodium album [12]): 100%
- growth inhibition (GI) (Chenopodium album [13]): 100%
- growth inhibition (GI) (Chenopodium album [14]): 100%
- growth inhibition (GI) (Amaranthus retroflexus [15]): 100%
- growth inhibition (GI) (Digitaria sanguinalis [16]): <50%
- growth inhibition (GI) (Echinochloa crus-galli [17]): 50%
- growth inhibition (GI) (Echinochloa crus-galli [18]): 50%
- growth inhibition (GI) (Portulaca oleracea [19]): 100%
- growth inhibition (GI) (Portulaca oleracea [20]): 100%
- growth inhibition (GI) (Portulaca oleracea [21]): 100%
- growth inhibition (GI) (Cerastium arvense [22]): 100%
- growth inhibition (GI) (Cerastium arvense [23]): 100%
- growth inhibition (GI) (Cerastium arvense [24]): >80%
- growth inhibition (GI) (Eclipta prostrata [25]): 100%
- growth inhibition (GI) (Eclipta prostrata [26]): 100%
- growth inhibition (GI) (Amaranthus retroflexus [27]): 100%
- growth inhibition (GI) (Amaranthus retroflexus [28]): 100%
- growth inhibition (GI) (Brassica juncea [29]): 100%
